Active and inactive are the calls of the source. No cut-off for these calls is given here.
Legend:
Format in all cases: nucleic-acid assay
[1] = system: Quadruplex DNA; experiment: Stabilization and preservation of G-quadruplex homo-purine guanine-rich GA1 (GAGGGAGGGAGGGAAAAGGGGA) DNA (unknown origin) parallel structure conformation at 2 equivalents in 100K buffer by circular dichroism scan analysis; settings: dose 2.0 equiv
Method in brief: (§1)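 CD scans at 20 °C of ~4 μM annealed DNA, alone or with 2 eq. NMM, in 100K buffer. Range 220-330 nm, 1 cm cuvette, 2 nm bandwidth, five scans averaged.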

[2] = system: Quadruplex DNA; experiment: Stabilization and preservation of G-quadruplex homo-purine guanine-rich GA2 (GAGGGAGGGAAAAGGGGAGGGA) DNA (unknown origin) parallel structure conformation at 2 equivalents in 100K buffer by circular dichroism scan analysis; settings: dose 2.0 equiv; method in brief: as §1
[3] = system: Quadruplex DNA; experiment: Stabilization and preservation of G-quadruplex homo-purine guanine-rich GA3 (AGGGAAAAGGGGAGGGAAAAGGGGA) DNA (unknown origin) parallel structure conformation at 2 equivalents in 100K buffer by circular dichroism scan analysis; settings: dose 2.0 equiv; method in brief: as §1
[4] = system: Quadruplex DNA; experiment: Stabilization and preservation of G-quadruplex homo-purine guanine-rich GA1 (GAGGGAGGGAGGGAAAAGGGGA) DNA (unknown origin) parallel structure conformation assessed as increased homogeneity at 2 equivalents in 100K buffer by native PAGE analysis; settings: dose 2.0 equiv
Method in brief: (§2)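 Native 15% polyacrylamide gel in 1×TBE plus 10 mM KCl. Samples of ~50 μM DNA, alone or with 2 eq. NMM, in 100K buffer. Run 150 min at 150 V at room temperature after pre-running, with a dT15-dT57 ladder. Stains-All visualization.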

[5] = system: Quadruplex DNA; experiment: Stabilization and preservation of G-quadruplex homo-purine guanine-rich GA2 (GAGGGAGGGAAAAGGGGAGGGA) DNA (unknown origin) parallel structure conformation assessed as elimination of higher order species at 2 equivalents in 100K buffer by native PAGE analysis; settings: dose 2.0 equiv; method in brief: as §2
[6] = system: Quadruplex DNA; experiment: Stabilization and preservation of G-quadruplex homo-purine guanine-rich GA3 (AGGGAAAAGGGGAGGGAAAAGGGGA) DNA (unknown origin) parallel structure conformation at 2 equivalents in 100K buffer by native PAGE analysis; settings: dose 2.0 equiv; method in brief: as §2
[7] = system: Quadruplex DNA; experiment: Stabilization and preservation of G-quadruplex homo-purine guanine-rich GA1 (GAGGGAGGGAGGGAAAAGGGGA) DNA (unknown origin) parallel structure conformation assessed as increase in melting temperature at 2 equivalents in 100K buffer by UV-Visible melting analysis; settings: dose 2.0 equiv
Method in brief: (§3)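 ~4 μM DNA with or without 2 eq. NMM in 100K buffer (10 mM LiCaco pH 7.2, 100 mM KCl), annealed then cooled slowly. UV-Vis melting 20-90 °C, 0.5 or 0.2 °C/min, signal at 295 nm corrected at 335 nm. Tm and ΔH from a two-state fit (hysteresis under 3 °C).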

[8] = system: Quadruplex DNA; experiment: Stabilization and preservation of G-quadruplex homo-purine guanine-rich GA2 (GAGGGAGGGAAAAGGGGAGGGA) DNA (unknown origin) parallel structure conformation assessed as increase in melting temperature at 2 equivalents in 100K buffer by UV-Visible melting analysis; settings: dose 2.0 equiv; method in brief: as §3
[9] = system: Quadruplex DNA; experiment: Stabilization and preservation of G-quadruplex homo-purine guanine-rich GA3 (AGGGAAAAGGGGAGGGAAAAGGGGA) DNA (unknown origin) parallel structure conformation assessed as increase in melting temperature at 2 equivalents in 100K buffer by UV-Visible melting analysis; settings: dose 2.0 equiv; method in brief: as §3
[10] = system: Quadruplex DNA; experiment: Stabilization and preservation of G-quadruplex homo-purine guanine-rich GA1 (GAGGGAGGGAGGGAAAAGGGGA) DNA (unknown origin) parallel structure conformation assessed as increase in enthalpy change associated with melting transition at 2 equivalents in 100K buffer by UV-Visible melting analysis; settings: dose 2.0 equiv; method in brief: as §3
[11] = system: Quadruplex DNA; experiment: Stabilization and preservation of G-quadruplex homo-purine guanine-rich GA2 (GAGGGAGGGAAAAGGGGAGGGA) DNA (unknown origin) parallel structure conformation assessed as increase in enthalpy change associated with melting transition at 2 equivalents in 100K buffer by UV-Visible melting analysis; settings: dose 2.0 equiv; method in brief: as §3
[12] = system: Quadruplex DNA; experiment: Stabilization and preservation of G-quadruplex homo-purine guanine-rich GA3 (AGGGAAAAGGGGAGGGAAAAGGGGA) DNA (unknown origin) parallel structure conformation assessed as increase in enthalpy change associated with melting transition at 2 equivalents in 100K buffer by UV-Visible melting analysis; settings: dose 2.0 equiv; method in brief: as §3
[13] = system: Quadruplex DNA; experiment: Binding affinity to G-quadruplex homo-purine guanine-rich GA1 (GAGGGAGGGAGGGAAAAGGGGA) DNA (unknown origin) assessed as red shift at 3.3 uM in 5K buffer by UV-Vis titration based analysis
Method in brief: (§4)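 NMM (~3-4 μM, absorbance ~0.5, 1 cm cuvette) in 5K buffer (10 mM LiCaco pH 7.2, 95 mM LiCl, 5 mM KCl), titrated with DNA annealed in 5K buffer (170-470 μM, final [DNA]/[NMM] at least five), 2 min equilibration per addition, spectra 350-480 nm at 20 °C. SVD analysis, fit with NMM concentration fixed. Ka is the average of at least three trials.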

[14] = system: Quadruplex DNA; experiment: Binding affinity to G-quadruplex homo-purine guanine-rich GA2 (GAGGGAGGGAAAAGGGGAGGGA) DNA (unknown origin) assessed as red shift at 3.3 uM in 5K buffer by circular dichroism scan analysis
[15] = system: Quadruplex DNA; experiment: Binding affinity to G-quadruplex homo-purine guanine-rich GA3 (AGGGAAAAGGGGAGGGAAAAGGGGA) DNA (unknown origin) assessed as red shift at 3.3 uM in 5K buffer by circular dichroism scan analysis
[16] = system: Quadruplex DNA; experiment: Binding affinity to G-quadruplex homo-purine guanine-rich GA1 (GAGGGAGGGAGGGAAAAGGGGA) DNA (unknown origin) assessed as hypochromicity at 3.3 uM in 5K buffer by UV-Vis titration based analysis; method in brief: as §4
[17] = system: Quadruplex DNA; experiment: Binding affinity to G-quadruplex homo-purine guanine-rich GA2 (GAGGGAGGGAAAAGGGGAGGGA) DNA (unknown origin) assessed as hypochromicity at 3.3 uM in 5K buffer by circular dichroism scan analysis
[18] = system: Quadruplex DNA; experiment: Binding affinity to G-quadruplex homo-purine guanine-rich GA3 (AGGGAAAAGGGGAGGGAAAAGGGGA) DNA (unknown origin) assessed as hypochromicity at 3.3 uM in 5K buffer by circular dichroism scan analysis
[19] = system: Quadruplex DNA; experiment: Binding affinity to G-quadruplex homo-purine guanine-rich GA1 (GAGGGAGGGAGGGAAAAGGGGA) DNA (unknown origin) at DNA:compound concentration ratio of 1:1 in 5K buffer by UV-Vis titration based analysis; method in brief: as §4
[20] = system: Quadruplex DNA; experiment: Binding affinity to G-quadruplex homo-purine guanine-rich GA2 (GAGGGAGGGAAAAGGGGAGGGA) DNA (unknown origin) at DNA:compound concentration ratio of 1:1 in 5K buffer by UV-Vis titration based analysis; method in brief: as §4
[21] = system: Quadruplex DNA; experiment: Binding affinity to G-quadruplex homo-purine guanine-rich GA3 (AGGGAAAAGGGGAGGGAAAAGGGGA) DNA (unknown origin) at DNA:compound concentration ratio of 1:1 in 5K buffer by UV-Vis titration based analysis; method in brief: as §4
[22] = system: Quadruplex DNA; experiment: Binding affinity to G-quadruplex homo-purine guanine-rich GA1 (GAGGGAGGGAGGGAAAAGGGGA) DNA (unknown origin) at DNA:compound concentration ratio of 1:2 in 5K buffer by UV-Vis titration based analysis; method in brief: as §4
[23] = system: Quadruplex DNA; experiment: Binding affinity to G-quadruplex homo-purine guanine-rich GA3 (AGGGAAAAGGGGAGGGAAAAGGGGA) DNA (unknown origin) at DNA:compound concentration ratio of 1:2 in 5K buffer by UV-Vis titration based analysis; method in brief: as §4
[24] = system: Quadruplex DNA; experiment: Binding affinity to G-quadruplex homo-purine guanine-rich GA1 (GAGGGAGGGAGGGAAAAGGGGA) DNA (unknown origin) at DNA:compound concentration ratio of 2:1 in 5K buffer by UV-Vis titration based analysis; method in brief: as §4
[25] = system: Quadruplex DNA; experiment: Binding affinity to G-quadruplex homo-purine guanine-rich GA3 (AGGGAAAAGGGGAGGGAAAAGGGGA) DNA (unknown origin) at DNA:compound concentration ratio of 2:1 in 5K buffer by UV-Vis titration based analysis; method in brief: as §4
[26] = system: Quadruplex DNA; experiment: Binding affinity to G-quadruplex homo-purine guanine-rich GA1 (GAGGGAGGGAGGGAAAAGGGGA) DNA (unknown origin) at DNA:compound concentration ratio of 1:1 in 5K buffer by fluorescence titration based analysis
Method in brief: (§5)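 Fluorescence titration at 20 °C in 5K buffer: ~1.0 μM NMM titrated with 140-270 μM annealed DNA to a final [DNA]/[NMM] of at least eight. Excitation 395-398 nm (UV-Vis isosbestic points), emission 560-720 nm. Single-component SVD, fit to 1:1, 1:2 and 2:1 models. Ka is the average of at least three trials.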

[27] = system: Quadruplex DNA; experiment: Binding affinity to G-quadruplex homo-purine guanine-rich GA2 (GAGGGAGGGAAAAGGGGAGGGA) DNA (unknown origin) at DNA:compound concentration ratio of 1:1 in 5K buffer by fluorescence titration based analysis; method in brief: as §5
[28] = system: Quadruplex DNA; experiment: Binding affinity to G-quadruplex homo-purine guanine-rich GA3 (AGGGAAAAGGGGAGGGAAAAGGGGA) DNA (unknown origin) at DNA:compound concentration ratio of 1:1 in 5K buffer by fluorescence titration based analysis; method in brief: as §5
[29] = system: Quadruplex DNA; experiment: Binding affinity to G-quadruplex homo-purine guanine-rich GA1 (GAGGGAGGGAGGGAAAAGGGGA) DNA (unknown origin) at DNA:compound concentration ratio of 1:2 in 5K buffer by fluorescence titration based analysis; method in brief: as §5
[30] = system: Quadruplex DNA; experiment: Binding affinity to G-quadruplex homo-purine guanine-rich GA2 (GAGGGAGGGAAAAGGGGAGGGA) DNA (unknown origin) at DNA:compound concentration ratio of 1:2 in 5K buffer by fluorescence titration based analysis; method in brief: as §5
[31] = system: Quadruplex DNA; experiment: Binding affinity to G-quadruplex homo-purine guanine-rich GA3 (AGGGAAAAGGGGAGGGAAAAGGGGA) DNA (unknown origin) at DNA:compound concentration ratio of 1:2 in 5K buffer by fluorescence titration based analysis; method in brief: as §5
[32] = system: Quadruplex DNA; experiment: Binding affinity to G-quadruplex homo-purine guanine-rich GA1 (GAGGGAGGGAGGGAAAAGGGGA) DNA (unknown origin) at DNA:compound concentration ratio of 2:1 in 5K buffer by fluorescence titration based analysis; method in brief: as §5
[33] = system: Quadruplex DNA; experiment: Binding affinity to G-quadruplex homo-purine guanine-rich GA2 (GAGGGAGGGAAAAGGGGAGGGA) DNA (unknown origin) at DNA:compound concentration ratio of 2:1 in 5K buffer by fluorescence titration based analysis; method in brief: as §5
[34] = system: Quadruplex DNA; experiment: Binding affinity to G-quadruplex homo-purine guanine-rich GA3 (AGGGAAAAGGGGAGGGAAAAGGGGA) DNA (unknown origin) at DNA:compound concentration ratio of 2:1 in 5K buffer by fluorescence titration based analysis; method in brief: as §5

Structure (SMILES): CCC1=C(C)c2cc3c(C)c(CCC(=O)O)c(cc4nc(cc5[nH]c(cc1n2)c(C)c5CC)C(C)=C4CCC(=O)O)n3C
- Activity [1]: Active
- Activity [2]: Active
- Activity [3]: Active
- Activity [4]: Active
- Activity [5]: Active
- Activity [6]: Active
- ΔTm [7]: 14.6 °C
- ΔTm [8]: 13.1 °C
- ΔTm [9]: 7 °C
- deltaH [10]: 19.4 kcal/mol
- deltaH [11]: 15.1 kcal/mol
- deltaH [12]: 3.35 kcal/mol
- Activity [13]: 21 nm
- Activity [14]: 21.3 nm
- Activity [15]: 21.4 nm
- Activity [16]: 21%
- Activity [17]: 19%
- Activity [18]: 28%
- Ka [19]: 0.19 µM⁻¹
- Ka [20]: 1.4 µM⁻¹
- Ka [21]: 0.24 µM⁻¹
- Ka [22]: 0.07 µM⁻¹
- Ka [23]: 0.1 µM⁻¹
- Ka [24]: 0.8 µM⁻¹
- Ka [25]: 0.96 µM⁻¹
- Ka [26]: 0.4 µM⁻¹
- Ka [27]: 1 µM⁻¹
- Ka [28]: 0.4 µM⁻¹
- Ka [29]: 0.18 µM⁻¹
- Ka [30]: 0.36 µM⁻¹
- Ka [31]: 0.2 µM⁻¹
- Ka [32]: 1.1 µM⁻¹
- Ka [33]: 3.7 µM⁻¹
- Ka [34]: 1.1 µM⁻¹

From ChEMBL document CHEMBL5241123, “Homopurine guanine-rich sequences in complex with N-methyl mesoporphyrin IX form parallel G-quadruplex dimers and display a unique symmetry tetrad” (Bioorg Med Chem, 2023)
